An excerpt weighted towards active compounds, which were near 1.5% of everything screened.
Hsp70 act = Hsp70 transcriptional activators, primary screen, cell-based, HeLa, Hsp70 promoter luciferase, luminescence, 10 µM; HeLa Hsp70 promoter luciferase reporter; scaled: vehicle 0, proteasome-inhibitor control 100%; AID 1203, 2008; activation, % at 10 µM; 0.04% of 200,000 active;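 active = activation above the mean across all tested compounds plus 3 SD, cutoff set per campaign, cut at about 5.5% in these data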;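 note: 100% = MG132 at 30 µM as the positive control and 0% = DMSO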
Wee1 stabilizer = Wee1 degradation inhibitors, primary screen, cell-based, HeLa, Wee1K328M-luciferase, luminescence; HeLa Luc-Wee1K328M stability; 100% = proteasome inhibitor MG132 effect; reporter increase, % at 5 µM; 1.2% of 220,000 active;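 active = activation above the mean of all tested compounds plus 3 SD, set per screening run, cut at about 8.8% in these data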;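 note: cells exposed to compound for 20 h before luminescence read; 0% = DMSO alone and 100% = MG132 at 30 µM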
MDM2 E3 inh = MDM2-luciferase reporter signal enhancers, primary screen, MDM2 E3 ligase inhibitor project, cell-based, luminescence, 1536-well | E3 ubiquitin-protein ligase Mdm2 (Homo sapiens), Q00987 | cell-based MDM2 ubiquitination luciferase reporter, 2 h; 0 = plate control, 100 = twice control, blank-subtracted | signal enhancement, % at 5 µM | 0.11% of 210,000 active;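 active = signal enhancement of 30% or more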;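 note: luminescence tracks abundance of the self-degrading MDM2-luciferase fusion protein; higher signal means inhibition of MDM2 E3 ligase activity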
Target sequence (Q00987 whole entry, looked up, the tested form may be a part): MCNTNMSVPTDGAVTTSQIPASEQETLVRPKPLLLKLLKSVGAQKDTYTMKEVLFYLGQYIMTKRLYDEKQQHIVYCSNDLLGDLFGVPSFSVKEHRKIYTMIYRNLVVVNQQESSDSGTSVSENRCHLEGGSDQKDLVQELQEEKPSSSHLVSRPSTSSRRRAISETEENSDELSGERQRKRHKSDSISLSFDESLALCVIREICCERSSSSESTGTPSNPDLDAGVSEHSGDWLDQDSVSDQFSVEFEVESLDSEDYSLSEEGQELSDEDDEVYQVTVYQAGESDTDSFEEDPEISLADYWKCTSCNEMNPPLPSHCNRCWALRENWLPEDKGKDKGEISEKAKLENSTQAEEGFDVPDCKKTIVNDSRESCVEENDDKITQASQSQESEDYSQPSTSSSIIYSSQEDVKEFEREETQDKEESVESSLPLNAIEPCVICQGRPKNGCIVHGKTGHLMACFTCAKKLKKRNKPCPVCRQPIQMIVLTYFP
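Timing – 2 h compound exposure at 37 °C · Assay system – mammalian cells stably expressing self-ubiquitinating, self-degrading MDM2 E3–luciferase fusion · Amount – 2000 cells seeded into each well · Measure – % luminescence enhancement versus blank-corrected plate control mean · Measured by – SteadyLite luminescence, 15 min reagent step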
Pf gamet viab = late stage P. falciparum gametocyte viability inhibitors, primary screen, ATP luminescence, HTS; P. falciparum stage V gametocytes, 24 h; inhibition, % at 10.9 µM; 0.065% of 150,000 active;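 active = inhibition above the mean plus 3 SD of compounds within the control limits, set per campaign, cut at about 38% in these data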;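 note: 0% = DMSO wells and 100% = medium only without gametocytes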
Calpain2 inh = inhibitors of pig calpain II, primary screen, biochemical, fluorogenic peptide substrate, 1536-well; purified calpain II, 30 min; inhibition, % at 16 µM; AID 1236, 2008; 0.37% of 220,000 active;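 active = inhibition above about 50%, limit read from the data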
Wee1 degr conf = Wee1 degradation inhibitors, confirmation, cell-based, HeLa, Wee1K328M-luciferase, luminescence, triplicate. shares compounds with Wee1 stabilizer. HeLa Luc-Wee1K328M degradation; vehicle 0%, proteasome-blocked wells 100%. activation, % at 5 µM. 4% of 1,100 active; in the data active = activation above about 8.9%
Starred values were filed as active, the others as inactive; i = inactive; x = no result given.

SMILES | Hsp70 act | Wee1 stabilizer | MDM2 E3 inh | Pf gamet viab | Calpain2 inh | Wee1 degr conf
COc1c(C)cc(S(=O)(=O)NCCN2CCOCC2)c(C)c1C | x | x | x | 7 | x | x
COc1ccccc1N1CCN(CCC(=O)Nc2ccc(F)cc2)CC1 | x | x | x | -7 | x | x
CCCOc1ccc(C(=O)OCCN2CCCCC2)c(O)c1 | x | x | x | 6 | x | x
COc1ccc(S(=O)(=O)N(C)C[C@H]2Oc3ccc(NC(=O)C4CC4)cc3C(=O)N([C@H](C)CO)C[C@@H]2C)cc1 | x | x | x | 4 | x | x
CC(C)N(Cc1ccccc1)C(=O)CCc1ccccc1 | 0 | -4 | -5 | -19 | -8 | x
O=C(Cc1ccccc1)Nc1ncccc1Cl | x | x | x | -16 | x | x
CC(C)(C)c1ccc(C(CC(=O)O)NC(=O)CSc2ccccc2)cc1 (stereo not given) | 0 | 0 | -1 | 3 | -18 | x
COc1ccc(-c2nc(-c3ccc(O)cc3O)cs2)cc1OC | 0 | 13* | -17 | 0 | -132 | 1
O=C(CN1CCN(c2cccc(C(F)(F)F)c2)CC1)NCc1ccccc1 | x | x | x | -1 | x | x
c1ccc(-n2cnnc2SCc2cn3ccccc3n2)cc1 | 0 | 0 | -14 | 1 | -55 | x
Cc1ccnn1CC(=O)N/N=C/c1ccco1 | 0 | 2 | -16 | -6 | -13 | x
Cc1ccc(C)c(C(=O)NC(C)CCc2ccccc2)c1 (stereo not given) | 0 | 16* | -8 | -12 | 26 | -4
Nc1cc(=O)[nH]c(=O)n1CCCc1ccccc1 | x | x | x | 12 | x | x
COC(=O)C1=C(C(=O)OC)[C@@H]2Nc3ccccc3[C@@]23C[C@@H](C(=O)OC)N(C(=O)NC2CCCCC2)C3=N1 | x | x | x | 3 | x | x
Cc1ccc2nc3c(cc(C(=O)NCCCn4ccnc4)n3C)c(=O)n2c1 | 0 | 23* | -3 | -5 | i | 2
Cc1cc(-c2nn(-c3ccccc3F)cc2CN(C)CC(O)CO)c(C)s1 (stereo not given) | 0 | 13* | -13 | 30 | 10 | 2
O=c1/c(=C/c2ccc(O)cc2)sc2n1CCCN=2 | 0 | 2 | -10 | x | -8 | x
COc1ccc(-c2c(C)nn3c(C)cc(C)nc23)cc1 | x | x | x | -6 | x | x
O=C(CSc1nnc(Cc2ccccc2)n1-c1ccccc1)NNC(=O)Cc1ccccc1 | 0 | 17* | -12 | x | -1 | -4
COc1ccc(-n2nc([N+](=O)[O-])c(=NCCc3ccc(C)cc3)n2O)cc1 | 0 | 25* | -8 | -13 | 2 | 4
CCc1ccc(C2c3[nH]c4ccccc4c3CCN2C(=O)CNC(N)=O)cc1 (stereo not given) | 0 | 23* | -27 | 7 | -28 | 0
COc1ccc(C2c3ccc(O)cc3Oc3ncn(Cc4ccccc4)c(=N)c32)cc1OC (stereo not given) | x | 19* | -15 | 12 | -11 | 0
Cc1ccc(NC(=O)c2cc(C(=O)Nc3ccc(C)cc3)n(C)n2)cc1 | x | x | x | -17 | x | x
COc1ccc(-c2noc(CN(C)Cc3ccc(C)o3)n2)cc1 | 1 | 12* | -6 | 29 | -25 | 3
Cc1nc(NNC(=O)c2ccc(Cl)cc2Cl)cc(-c2ccccc2)n1 | 1 | 11* | -22 | x | 10 | 1
CSCCC(NS(=O)(=O)c1ccc2ccccc2c1)C(=O)OCC(=O)c1ccc(C(C)C)cc1 (stereo not given) | 0 | 11* | -13 | x | 22 | -3
COc1cc(/C=N/NC(=O)c2cc(-c3cccs3)nc3ccccc23)ccc1O | x | 12* | -8 | 4 | -22 | 8
NS(=O)(=O)c1ccc(CCNC(=O)c2cc(-c3cccs3)nc3ccccc23)cc1 | 0 | 12* | 9 | -11 | -490 | 3
Cc1ccccc1-c1noc(-c2ccc(O)cc2)n1 | 0 | 11* | -18 | x | -17 | 6
CCCCNCCCOc1cccc(Cl)c1Cl | 0 | 11* | -5 | 4 | -21 | 2
